{"source": "ChEMBL document CHEMBL1123771", "about": "“Synthesis and structure-activity relationships of potent new angiotensin converting enzyme inhibitors containing saturated bicyclic amino acids” (J Med Chem, 1987)", "key": {"Rattus norvegicus [1]": {"test_system": "Rattus norvegicus", "assay": "Mean aortic base line blood pressure in conscious renal 2-kidney/1-clip goldblatt hypertensive rat at a dose 0.3 mg/kg administered orally", "type": "functional, Artery", "settings": "route oral"}, "Rattus norvegicus [2]": {"test_system": "Rattus norvegicus", "assay": "Maximum change in mean aortic blood pressure in conscious renal 2-kidney/1-clip goldblatt hypertensive rat at a dose 1.0 mg/kg administered orally at 8h; 4 animals tested", "type": "functional, Artery", "settings": "route oral", "procedure,_shortened": "(§1)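 Male Sprague–Dawley rats, 4 weeks old, given a silver clip (0.2-mm gap) on the left renal artery with the other kidney intact. Hypertension developed over 4–8 weeks, then rats (280–320 g) were aortic-cannulated; only those with mean pressure >160 mmHg were used. Oral dosing. One-minute running averages were logged every 30 min. Results are mean ± 1 SEM, from 3–5 rats.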"}, "Rattus norvegicus [3]": {"test_system": "Rattus norvegicus", "assay": "Maximum change in mean aortic blood pressure in conscious renal 2-kidney/1-clip goldblatt hypertensive rat at a dose 3 mg/kg administered orally at 5h; 4 animals tested", "type": "functional, Artery", "settings": "route oral", "procedure,_shortened": "as §1"}, "Rattus norvegicus [4]": {"test_system": "Rattus norvegicus", "assay": "Maximum change in mean aortic blood pressure in conscious renal 2-kidney/1-clip goldblatt hypertensive rat at a dose 10 mg/kg administered orally at 4 hr; 4 animals tested", "type": "functional, Artery", "settings": "route oral", "procedure,_shortened": "as §1"}, "Rattus norvegicus [5]": {"test_system": "Rattus norvegicus", "assay": "Maximum change in mean aortic blood pressure in conscious renal 2-kidney/1-clip goldblatt hypertensive rat at a dose 0.3 mg/kg administered orally at 5h; 4 animals tested", "type": "functional, Artery", "settings": "route oral", "procedure,_shortened": "as §1"}, "Rattus norvegicus [6]": {"test_system": "Rattus norvegicus", "assay": "Mean aortic base line blood pressure in conscious renal 2-kidney/1-clip goldblatt hypertensive rat at a dose 1.0 mg/kg administered orally", "type": "functional, Artery", "settings": "route oral", "procedure,_shortened": "as §1"}, "Rattus norvegicus [7]": {"test_system": "Rattus norvegicus", "assay": "Mean aortic base line blood pressure in conscious renal 2-kidney/1-clip goldblatt hypertensive rat at a dose 10 mg/kg administered orally", "type": "functional, Artery", "settings": "route oral", "procedure,_shortened": "as §1"}, "Rattus norvegicus [8]": {"test_system": "Rattus norvegicus", "assay": "Mean aortic base line blood pressure in conscious renal 2-kidney/1-clip goldblatt hypertensive rat at a dose 3.0 mg/kg administered orally", "type": "functional, Artery", "settings": "route oral"}, "Rattus norvegicus [9]": {"test_system": "Rattus norvegicus", "assay": "Maximum change in mean aortic blood pressure in conscious renal 2-kidney/1-clip goldblatt hypertensive rat at a dose 30 mg/kg administered orally at 5h; 5 animals tested", "type": "functional, Artery", "settings": "route oral", "procedure,_shortened": "as §1"}, "Rattus norvegicus [10]": {"test_system": "Rattus norvegicus", "assay": "Maximum change in mean aortic blood pressure in conscious renal 2-kidney/1-clip goldblatt hypertensive rat at a dose 3 mg/kg administered orally at 8h; 5 animals tested", "type": "functional, Artery", "settings": "route oral", "procedure,_shortened": "as §1"}, "Rattus norvegicus [11]": {"test_system": "Rattus norvegicus", "assay": "Maximum change in mean aortic blood pressure in conscious renal 2-kidney/1-clip goldblatt hypertensive rat at a dose 10 mg/kg administered orally at 3 hr; 5 animals tested", "type": "functional, Artery", "settings": "route oral", "procedure,_shortened": "as §1"}, "Rattus norvegicus [12]": {"test_system": "Rattus norvegicus", "assay": "Mean aortic base line blood pressure in conscious renal 2-kidney/1-clip goldblatt hypertensive rat at a dose 3 mg/kg administered orally", "type": "functional, Artery", "settings": "route oral", "procedure,_shortened": "as §1"}, "Rattus norvegicus [13]": {"test_system": "Rattus norvegicus", "assay": "Mean aortic base line blood pressure in conscious renal 2-kidney/1-clip goldblatt hypertensive rat at a dose 30 mg/kg administered orally", "type": "functional, Artery", "settings": "route oral"}, "[14]": {"molecular_target": "T1, Angiotensin-converting enzyme (Rattus norvegicus, UniProt P47820)", "T1 sequence (P47820 whole entry)": "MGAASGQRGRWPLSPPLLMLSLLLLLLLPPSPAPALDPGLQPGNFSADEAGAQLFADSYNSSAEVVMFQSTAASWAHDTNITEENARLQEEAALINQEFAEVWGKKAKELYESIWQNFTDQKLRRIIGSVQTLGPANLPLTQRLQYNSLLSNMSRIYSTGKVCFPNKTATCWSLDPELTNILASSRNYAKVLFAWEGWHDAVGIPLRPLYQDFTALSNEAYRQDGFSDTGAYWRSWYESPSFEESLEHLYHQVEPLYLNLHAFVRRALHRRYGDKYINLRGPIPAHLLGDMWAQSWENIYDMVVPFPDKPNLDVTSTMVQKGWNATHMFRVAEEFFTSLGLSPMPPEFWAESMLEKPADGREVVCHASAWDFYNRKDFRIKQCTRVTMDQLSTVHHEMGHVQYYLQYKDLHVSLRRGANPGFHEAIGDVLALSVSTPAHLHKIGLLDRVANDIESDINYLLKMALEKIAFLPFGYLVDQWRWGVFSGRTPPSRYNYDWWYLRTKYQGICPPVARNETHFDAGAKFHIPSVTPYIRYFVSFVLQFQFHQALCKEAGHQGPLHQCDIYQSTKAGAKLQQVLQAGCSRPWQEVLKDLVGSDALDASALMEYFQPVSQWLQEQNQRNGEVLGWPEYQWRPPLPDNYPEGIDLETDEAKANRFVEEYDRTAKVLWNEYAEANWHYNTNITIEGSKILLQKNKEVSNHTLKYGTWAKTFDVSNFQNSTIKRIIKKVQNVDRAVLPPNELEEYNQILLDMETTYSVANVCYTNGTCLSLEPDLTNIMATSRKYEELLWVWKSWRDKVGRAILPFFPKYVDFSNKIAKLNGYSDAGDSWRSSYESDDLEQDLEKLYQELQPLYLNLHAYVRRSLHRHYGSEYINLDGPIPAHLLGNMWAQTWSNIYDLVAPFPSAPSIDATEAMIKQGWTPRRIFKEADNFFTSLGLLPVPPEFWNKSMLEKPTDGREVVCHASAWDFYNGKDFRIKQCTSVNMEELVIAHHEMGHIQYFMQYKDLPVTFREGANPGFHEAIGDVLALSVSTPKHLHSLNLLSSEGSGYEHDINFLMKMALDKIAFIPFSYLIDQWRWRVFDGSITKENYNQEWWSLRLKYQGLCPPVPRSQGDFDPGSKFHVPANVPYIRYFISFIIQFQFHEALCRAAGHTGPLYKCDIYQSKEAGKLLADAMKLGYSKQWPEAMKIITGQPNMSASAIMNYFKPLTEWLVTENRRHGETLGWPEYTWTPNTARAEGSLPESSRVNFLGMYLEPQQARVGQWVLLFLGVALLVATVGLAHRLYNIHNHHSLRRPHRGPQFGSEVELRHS", "assay": "Inhibition of rat Angiotensin I converting enzyme (ACE), using Hip-Gly-Gly as synthetic substrate.", "procedure,_shortened": "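Radioassay of converting-enzyme activity with Hip-Gly-Gly as substrate; compounds dissolved at 2–5 mg/mL in Me2SO, then diluted to test concentrations in pH 8 buffer (0.05 M Hepes, 0.1 M NaCl, 0.6 M Na2SO4).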"}, "Rattus norvegicus [15]": {"test_system": "Rattus norvegicus", "assay": "Maximum change in mean aortic blood pressure in conscious renal 2-kidney/1-clip goldblatt hypertensive rat at a dose 0.3 mg/kg administered orally at 8h; 4 animals tested", "type": "functional, Artery", "settings": "route oral", "procedure,_shortened": "as §1"}, "Rattus norvegicus [16]": {"test_system": "Rattus norvegicus", "assay": "Maximum change in mean aortic blood pressure in conscious renal 2-kidney/1-clip goldblatt hypertensive rat at a dose 3.0 mg/kg administered orally at 5h; 4 animals tested", "type": "functional, Artery", "settings": "route oral", "procedure,_shortened": "as §1"}, "Rattus norvegicus [17]": {"test_system": "Rattus norvegicus", "assay": "Maximum change in mean aortic blood pressure in conscious renal 2-kidney/1-clip goldblatt hypertensive rat at a dose 1.0 mg/kg administered orally at 5h; 4 animals tested", "type": "functional, Artery", "settings": "route oral", "procedure,_shortened": "as §1"}, "Rattus norvegicus [18]": {"test_system": "Rattus norvegicus", "assay": "Mean aortic base line blood pressure in conscious renal 2-kidney/1-clip goldblatt hypertensive rat at a dose 0.1 mg/kg administered orally", "type": "functional, Artery", "settings": "route oral", "procedure,_shortened": "as §1"}, "Rattus norvegicus [19]": {"test_system": "Rattus norvegicus", "assay": "Maximum change in mean aortic blood pressure in conscious renal 2-kidney/1-clip goldblatt hypertensive rat at a dose 30 mg/kg administered orally at 10h; 4 animals tested", "type": "functional, Artery", "settings": "route oral", "procedure,_shortened": "as §1"}, "Rattus norvegicus [20]": {"test_system": "Rattus norvegicus", "assay": "Maximum change in mean aortic blood pressure in conscious renal 2-kidney/1-clip goldblatt hypertensive rat at a dose 1.0 mg/kg administered orally at 3 hr; 4 animals tested", "type": "functional, Artery", "settings": "route oral", "procedure,_shortened": "as §1"}, "Rattus norvegicus [21]": {"test_system": "Rattus norvegicus", "assay": "Maximum change in mean aortic blood pressure in conscious renal 2-kidney/1-clip goldblatt hypertensive rat at a dose 30 mg/kg administered orally at 6 h; 4 animals tested", "type": "functional, Artery", "settings": "route oral"}, "Rattus norvegicus [22]": {"test_system": "Rattus norvegicus", "assay": "Maximum change in mean aortic blood pressure in conscious renal 2-kidney/1-clip goldblatt hypertensive rat at a dose 0.1 mg/kg administered orally at 10h; 4 animals tested", "type": "functional, Artery", "settings": "route oral", "procedure,_shortened": "as §1"}}, "data": [{"compound": "CCOC(=O)[C@H](CCc1ccccc1)N[C@@H](C)C(=O)N1CCC[C@H]1C(=O)O", "values": [{"measurement": "Mean aortic blood pressure", "setting": "Rattus norvegicus [1]", "result": 201, "unit": "mmHg"}, {"measurement": "Mean aortic blood pressure", "setting": "Rattus norvegicus [2]", "result": -24, "unit": "mmHg"}, {"measurement": "Mean aortic blood pressure", "setting": "Rattus norvegicus [3]", "result": -56, "unit": "mmHg"}, {"measurement": "Mean aortic blood pressure", "setting": "Rattus norvegicus [4]", "result": -56, "unit": "mmHg"}, {"measurement": "Mean aortic blood pressure", "setting": "Rattus norvegicus [5]", "result": -39, "unit": "mmHg"}, {"measurement": "Mean aortic blood pressure", "setting": "Rattus norvegicus [6]", "result": 175, "unit": "mmHg"}, {"measurement": "Mean aortic blood pressure", "setting": "Rattus norvegicus [7]", "result": 199, "unit": "mmHg"}, {"measurement": "Mean aortic blood pressure", "setting": "Rattus norvegicus [8]", "result": 200, "unit": "mmHg"}]}, {"compound": "O=C(O)[C@@H]1C[C@@H]2CCCC[C@@H]2N1C(=O)CCS", "note": "(stereo in doubt; 8b)", "values": [{"measurement": "Mean aortic blood pressure", "setting": "Rattus norvegicus [9]", "result": -91, "unit": "mmHg"}, {"measurement": "Mean aortic blood pressure", "setting": "Rattus norvegicus [10]", "result": -73, "unit": "mmHg"}, {"measurement": "Mean aortic blood pressure", "setting": "Rattus norvegicus [11]", "result": -89, "unit": "mmHg"}, {"measurement": "Mean aortic blood pressure", "setting": "Rattus norvegicus [12]", "result": 198, "unit": "mmHg"}, {"measurement": "Mean aortic blood pressure", "setting": "Rattus norvegicus [13]", "result": 198, "unit": "mmHg"}, {"measurement": "IC50", "setting": "[14]", "result": 13, "unit": "nM"}, {"measurement": "Mean aortic blood pressure", "setting": "Rattus norvegicus [7]", "result": 198, "unit": "mmHg"}]}, {"compound": "CC(CS)C(=O)N1[C@H](C(=O)O)C[C@@H]2CCCC[C@@H]21", "note": "(stereo in doubt; 9c)", "values": [{"measurement": "Mean aortic blood pressure", "setting": "Rattus norvegicus [15]", "result": -19, "unit": "mmHg"}, {"measurement": "Mean aortic blood pressure", "setting": "Rattus norvegicus [1]", "result": 185, "unit": "mmHg"}, {"measurement": "Mean aortic blood pressure", "setting": "Rattus norvegicus [16]", "result": -81, "unit": "mmHg"}, {"measurement": "Mean aortic blood pressure", "setting": "Rattus norvegicus [17]", "result": -72, "unit": "mmHg"}, {"measurement": "Mean aortic blood pressure", "setting": "Rattus norvegicus [18]", "result": 184, "unit": "mmHg"}, {"measurement": "Mean aortic blood pressure", "setting": "Rattus norvegicus [19]", "result": -115, "unit": "mmHg"}, {"measurement": "Mean aortic blood pressure", "setting": "Rattus norvegicus [13]; 30 mg/kg", "result": 197, "unit": "mmHg"}, {"measurement": "Mean aortic blood pressure", "setting": "Rattus norvegicus [6]", "result": 178, "unit": "mmHg"}, {"measurement": "IC50", "setting": "[14]", "result": 7.7, "unit": "nM"}, {"measurement": "Mean aortic blood pressure", "setting": "Rattus norvegicus [8]", "result": 190, "unit": "mmHg"}]}, {"compound": "CCOC(=O)C(CCc1ccccc1)NC(C)C(=O)N1[C@H](C(=O)O)C[C@@H]2CCCC[C@@H]21.Cl", "note": "(stereo in doubt; 11a)", "values": [{"measurement": "Mean aortic blood pressure", "setting": "Rattus norvegicus [1]", "result": 191, "unit": "mmHg"}, {"measurement": "Mean aortic blood pressure", "setting": "Rattus norvegicus [20]", "result": -72, "unit": "mmHg"}, {"measurement": "Mean aortic blood pressure", "setting": "Rattus norvegicus [18]", "result": 185, "unit": "mmHg"}, {"measurement": "Mean aortic blood pressure", "setting": "Rattus norvegicus [5]", "result": -73, "unit": "mmHg"}, {"measurement": "Mean aortic blood pressure", "setting": "Rattus norvegicus [13]", "result": 185, "unit": "mmHg"}, {"measurement": "Mean aortic blood pressure", "setting": "Rattus norvegicus [6]", "result": 190, "unit": "mmHg"}, {"measurement": "Mean aortic blood pressure", "setting": "Rattus norvegicus [21]", "result": -102, "unit": "mmHg"}, {"measurement": "Mean aortic blood pressure", "setting": "Rattus norvegicus [7]", "result": 197, "unit": "mmHg"}, {"measurement": "Mean aortic blood pressure", "setting": "Rattus norvegicus [22]", "result": -52, "unit": "mmHg"}]}]}
